Source: publication PMC6754270 (Cell chemical biology, 2019)
Values joined by “and” are separate entries in the source; they are usually repeats but may differ in a detail not shown here. Equal entries are not always repeated. Where two headings read alike, the source gives them in different places.

Key:
[1] = biological target: T1, spastin-WT (Drosophila melanogaster spastin, aa 209–758) (Drosophila melanogaster, UniProt Q8I0P1); experiment: Steady-state ATPase activity, NADH-coupled assay, spastin-WT; type: biochemical
T1 sequence (Q8I0P1 209-758): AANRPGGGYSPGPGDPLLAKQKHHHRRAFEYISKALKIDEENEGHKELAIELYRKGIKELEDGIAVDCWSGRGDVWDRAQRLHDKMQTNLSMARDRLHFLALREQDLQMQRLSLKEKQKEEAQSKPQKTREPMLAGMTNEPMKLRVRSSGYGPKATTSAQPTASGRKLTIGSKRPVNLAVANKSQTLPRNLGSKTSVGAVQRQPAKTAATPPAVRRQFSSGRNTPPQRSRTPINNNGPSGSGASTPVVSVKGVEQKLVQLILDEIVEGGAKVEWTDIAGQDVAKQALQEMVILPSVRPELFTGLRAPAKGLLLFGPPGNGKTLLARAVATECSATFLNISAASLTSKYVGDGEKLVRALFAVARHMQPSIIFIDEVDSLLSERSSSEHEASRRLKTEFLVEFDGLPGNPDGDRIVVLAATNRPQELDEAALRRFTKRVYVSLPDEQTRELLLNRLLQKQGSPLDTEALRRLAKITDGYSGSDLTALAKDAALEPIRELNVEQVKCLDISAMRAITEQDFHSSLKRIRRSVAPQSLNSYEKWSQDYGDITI

[2] = biological target: spastin-Q488V (aa 209–758) (Drosophila melanogaster, UniProt Q8I0P1, Q488V); experiment: Steady-state ATPase activity, NADH-coupled assay, spastin-Q488V; type: biochemical; details: for Change in inhibitor potency, Q488V (N-loop) vs wild-type: ATPase assay, compound 4: reduction in potency
[3] = biological target: spastin-N527C (aa 209–758) (Drosophila melanogaster, UniProt Q8I0P1, N527C); experiment: Steady-state ATPase activity, NADH-coupled assay, spastin-N527C; type: biochemical; details: for Change in inhibitor potency, N527C (P-loop) vs wild-type: ATPase assay, compound 4: reduction in potency
[4] = biological target: spastin-T692A (aa 209–758) (Drosophila melanogaster, UniProt Q8I0P1, T692A); experiment: Steady-state ATPase activity, NADH-coupled assay, spastin-T692A; type: biochemical; details: for Change in inhibitor potency, T692A (sensor-II) vs wild-type: ATPase assay, compound 1: increase in potency
[5] = biological target: T2, spastin-AAA-WT (aa 445–758) (Drosophila melanogaster, UniProt Q8I0P1); experiment: Differential scanning fluorimetry, spastin-AAA-WT; type: binding; details: 100 µM compound, vs DMSO, n=2
T2 sequence (Q8I0P1 445-758): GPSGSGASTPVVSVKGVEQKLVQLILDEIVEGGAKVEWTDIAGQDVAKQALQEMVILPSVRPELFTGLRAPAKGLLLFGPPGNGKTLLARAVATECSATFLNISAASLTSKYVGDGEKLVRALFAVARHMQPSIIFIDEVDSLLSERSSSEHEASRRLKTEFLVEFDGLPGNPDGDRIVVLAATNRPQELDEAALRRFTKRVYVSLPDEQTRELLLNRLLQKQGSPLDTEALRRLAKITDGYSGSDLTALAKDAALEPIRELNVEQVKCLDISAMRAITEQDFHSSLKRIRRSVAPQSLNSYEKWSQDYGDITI
In short: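 Drosophila spastin AAA domain (aa 445–758), expressed as a GST fusion in E. coli Rosetta, protease-cleaved and purified by anion exchange and gel filtration. Tm taken as minimum of first-derivative melt curve; n=2, range shown.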

[6] = biological target: spastin-AAA-N527C (aa 445–758) (Drosophila melanogaster, UniProt Q8I0P1, N527C); experiment: Differential scanning fluorimetry, spastin-AAA-N527C; type: binding; details: 100 µM compound, vs DMSO, n=2
[7] = biological target: spastin-AAA-Q488V (aa 445–758) (Drosophila melanogaster, UniProt Q8I0P1, Q488V); experiment: Differential scanning fluorimetry, spastin-AAA-Q488V; type: binding; details: 100 µM compound, vs DMSO, n=2
[8] = biological target: spastin-AAA-T692A (aa 445–758) (Drosophila melanogaster, UniProt Q8I0P1, T692A); experiment: Differential scanning fluorimetry, spastin-AAA-T692A; type: binding; details: 100 µM compound, vs DMSO, n=2
katanin (Xl-katanin) [9] = biological target: T3, katanin (Xl-katanin) (Xenopus laevis, UniProt Q9PUL2); experiment: Steady-state ATPase activity of katanin; type: biochemical, X. laevis; details: 2 µM compound, 0.5 mM MgATP, n=2
[10] = biological target: T4, fidgetin-like 1 (Hs-FIGL1) (Homo sapiens, UniProt Q6PIW4); experiment: Steady-state ATPase activity of fidgetin-like 1; type: biochemical, H. sapiens; details: 2 µM compound, 0.5 mM MgATP, n=2
T4 sequence (Q6PIW4 1-674): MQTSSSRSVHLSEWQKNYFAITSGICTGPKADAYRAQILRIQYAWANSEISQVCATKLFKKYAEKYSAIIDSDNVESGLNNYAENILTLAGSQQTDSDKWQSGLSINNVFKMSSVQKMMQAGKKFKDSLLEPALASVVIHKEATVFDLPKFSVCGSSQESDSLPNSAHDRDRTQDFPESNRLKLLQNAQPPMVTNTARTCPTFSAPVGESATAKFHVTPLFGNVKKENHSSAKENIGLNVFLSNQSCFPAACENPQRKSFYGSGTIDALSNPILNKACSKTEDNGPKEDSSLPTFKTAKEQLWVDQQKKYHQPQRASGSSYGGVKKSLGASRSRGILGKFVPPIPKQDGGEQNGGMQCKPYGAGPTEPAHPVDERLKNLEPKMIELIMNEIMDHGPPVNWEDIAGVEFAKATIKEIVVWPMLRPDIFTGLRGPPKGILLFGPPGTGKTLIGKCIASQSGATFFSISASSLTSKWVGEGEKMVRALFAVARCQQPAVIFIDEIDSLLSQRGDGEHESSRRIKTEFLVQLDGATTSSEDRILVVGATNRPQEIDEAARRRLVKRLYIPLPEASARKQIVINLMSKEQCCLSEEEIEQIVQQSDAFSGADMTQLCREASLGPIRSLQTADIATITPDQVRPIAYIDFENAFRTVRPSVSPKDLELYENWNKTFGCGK

VPS4B (Hs-VPS4B) = biological target: T5, VPS4B (Hs-VPS4B) (Homo sapiens, UniProt O75351); experiment: Steady-state ATPase activity of VPS4B; type: biochemical, H. sapiens; details: 2 µM compound, 0.5 mM MgATP, n=2
T5 sequence (O75351 1-444): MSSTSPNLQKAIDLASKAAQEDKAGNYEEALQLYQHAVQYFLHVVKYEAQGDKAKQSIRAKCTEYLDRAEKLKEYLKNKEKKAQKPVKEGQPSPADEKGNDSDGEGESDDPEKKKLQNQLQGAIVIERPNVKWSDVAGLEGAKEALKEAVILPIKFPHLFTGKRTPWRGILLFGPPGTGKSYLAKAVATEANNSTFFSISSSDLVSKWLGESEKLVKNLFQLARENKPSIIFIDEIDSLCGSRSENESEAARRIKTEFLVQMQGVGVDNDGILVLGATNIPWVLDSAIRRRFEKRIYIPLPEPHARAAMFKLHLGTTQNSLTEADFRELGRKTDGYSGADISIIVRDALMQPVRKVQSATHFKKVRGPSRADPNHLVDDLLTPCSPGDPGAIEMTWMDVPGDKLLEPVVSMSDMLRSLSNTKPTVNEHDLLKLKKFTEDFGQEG

human VCP/p97 T688A = details: sensor-II variability hot-spot mutation; ref Anderson et al., 2015; cited from earlier work
[11] = biological target: T1, spastin-WT (Drosophila melanogaster spastin, aa 209–758); details: ref Cupido et al., 2019; cited from earlier work
katanin (Xl-katanin) [12] = biological target: T3, katanin (Xl-katanin); details: ref Cupido et al., 2019; cited from earlier work
[13] = biological target: T4, fidgetin-like 1 (Hs-FIGL1); details: ref Cupido et al., 2019; cited from earlier work

Sequence of spastin-N527C (aa 209–758) (Q8I0P1 209-758 N527C): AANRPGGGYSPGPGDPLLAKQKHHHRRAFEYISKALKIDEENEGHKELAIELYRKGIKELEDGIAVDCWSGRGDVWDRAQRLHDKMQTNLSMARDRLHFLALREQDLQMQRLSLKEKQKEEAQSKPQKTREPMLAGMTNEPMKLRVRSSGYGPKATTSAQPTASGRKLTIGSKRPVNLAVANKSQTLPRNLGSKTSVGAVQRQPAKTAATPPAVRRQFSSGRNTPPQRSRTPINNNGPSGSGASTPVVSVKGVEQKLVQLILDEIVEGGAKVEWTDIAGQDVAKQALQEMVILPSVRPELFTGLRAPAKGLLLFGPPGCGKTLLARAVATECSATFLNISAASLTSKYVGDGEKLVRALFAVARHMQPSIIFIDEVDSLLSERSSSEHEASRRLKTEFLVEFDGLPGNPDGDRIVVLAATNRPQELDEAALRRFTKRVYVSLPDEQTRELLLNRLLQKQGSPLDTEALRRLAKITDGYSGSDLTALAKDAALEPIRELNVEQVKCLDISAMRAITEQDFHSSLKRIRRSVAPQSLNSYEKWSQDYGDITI
Sequence of spastin-T692A (aa 209–758) (Q8I0P1 209-758 T692A): as the sequence (Q8I0P1 209-758 N527C) above, with C319N, T484A counted along it
Sequence of spastin-Q488V (aa 209–758) (Q8I0P1 209-758 Q488V): as the sequence (Q8I0P1 209-758 N527C) above, with Q280V, C319N counted along it
T3 sequence (Q9PUL2 whole entry): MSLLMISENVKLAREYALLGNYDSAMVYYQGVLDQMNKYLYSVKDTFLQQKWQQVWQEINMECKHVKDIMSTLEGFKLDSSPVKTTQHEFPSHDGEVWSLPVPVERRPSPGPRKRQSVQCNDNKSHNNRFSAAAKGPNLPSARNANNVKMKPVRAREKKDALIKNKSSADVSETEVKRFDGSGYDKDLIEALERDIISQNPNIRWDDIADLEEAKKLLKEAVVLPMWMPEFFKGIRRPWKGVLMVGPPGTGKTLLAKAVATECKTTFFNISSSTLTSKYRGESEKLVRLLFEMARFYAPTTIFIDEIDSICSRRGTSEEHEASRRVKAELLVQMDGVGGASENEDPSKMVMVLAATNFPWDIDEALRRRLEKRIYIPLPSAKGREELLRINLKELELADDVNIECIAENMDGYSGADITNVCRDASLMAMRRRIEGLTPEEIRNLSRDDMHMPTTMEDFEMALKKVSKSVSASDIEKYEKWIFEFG
Sequence of spastin-AAA-T692A (aa 445–758) (Q8I0P1 445-758 T692A): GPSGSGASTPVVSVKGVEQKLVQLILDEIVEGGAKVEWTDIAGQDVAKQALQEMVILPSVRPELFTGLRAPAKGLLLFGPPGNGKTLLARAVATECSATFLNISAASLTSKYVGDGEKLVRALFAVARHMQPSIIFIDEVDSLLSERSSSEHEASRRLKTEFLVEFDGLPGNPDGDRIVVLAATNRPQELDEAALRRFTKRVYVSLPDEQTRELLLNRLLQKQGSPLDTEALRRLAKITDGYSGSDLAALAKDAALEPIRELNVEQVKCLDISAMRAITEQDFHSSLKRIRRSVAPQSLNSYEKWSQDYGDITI
Sequence of spastin-AAA-N527C (aa 445–758) (Q8I0P1 445-758 N527C): as the sequence (Q8I0P1 445-758 T692A) above, with N83C, A248T counted along it
Sequence of spastin-AAA-Q488V (aa 445–758) (Q8I0P1 445-758 Q488V): as the sequence (Q8I0P1 445-758 T692A) above, with Q44V, A248T counted along it

Compound	IC50 [2] [nM]	Change in inhibitor potency, Q488V (N-loop) vs wild-type [2]	IC50 [3] [nM]	Change in inhibitor potency, N527C (P-loop) vs wild-type [3]	IC50 [4] [nM]	Change in inhibitor potency, T692A (sensor-II) vs wild-type [4]	Observed ∆Tm, spastin-AAA-WT [5]	Observed ∆Tm, spastin-AAA-N527C [6]	Observed ∆Tm, spastin-AAA-Q488V [7]	Observed ∆Tm, spastin-AAA-T692A [8]	other results
CNC(=O)c1cccc(Nc2nc(N)n(C(=O)c3c(F)cccc3OC)n2)c1 [compound 4, 3-((5-amino-1-(2-fluoro-6-methoxybenzoyl)-1H-1,2,4-triazol-3-yl)amino)-N-methylbenzamide]	2600 ± 150	~ 11 fold	1110 ± 210	~ 4 fold	220 ± 40	did not change the potency	~ 6.7 °C	~ 4.5 °C	~ 5.0 °C	~ 7.2 °C	IC50 [1]: 230 ± 20 nM; Inhibition of steady-state ATPase activity of spastin ([1]; 2 µM compound, 0.5 mM MgATP, n=2): potently inhibits; Inhibition of steady-state ATPase activity of katanin (katanin (Xl-katanin) [9]): does not substantially inhibit; Inhibition of steady-state ATPase activity of fidgetin-like 1 [10]: does not substantially inhibit; Inhibition of steady-state ATPase activity of VPS4B (VPS4B (Hs-VPS4B)): does not substantially inhibit
Cc1cc2c(C(N)=O)cccc2n1-c1nc2c(c(NCc3ccccc3)n1)COCC2 [CB-5083]	–	–	–	–	–	–	–	–	–	–	Change in compound potency, T688A vs wild-type VCP/p97 (human VCP/p97 T688A): > 60 fold
Nc1nc(Nc2ccc(S(N)(=O)=O)cc2)nn1C(=O)c1c(F)cccc1F [compound 1, 4-((5-amino-1-(2,6-difluorobenzoyl)-1H-1,2,4-triazol-3-yl)amino)benzenesulfonamide]	8900 ± 500	less than 2 fold	6000 ± 1000	less than 2 fold	900 ± 100	~ 7 fold	~ 4.5 °C	~ 4.3 °C	~ 4.5 °C	~ 6.2 °C	IC50 ([1]; IC50, inhibition of steady-state ATPase activity of spastin-WT, 0.5 mM MgATP, average ± s.d., n=3): 5700 nM and 5800 nM; Mechanism of inhibition ([1]; range of ATP concentrations, apparent K1/2 for ATP increased, kcat not altered): ATP competitive mechanism of inhibition; Effect on ATPase activity of spastin [11]: blocks the ATPase activity; Effect on ATPase activity of katanin (katanin (Xl-katanin) [12]): blocks the ATPase activity; Effect on ATPase activity of fidgetin-like 1 [13]: blocks the ATPase activity
